73 sequences from the array DNA melting data of Ke et al. (doi:10.1101/2024.01.08.574731) can be followed below.

The nature of data set [1]: folding enthalpy; higher = less favourable; fluorescence melt of hairpins on a sequencing array, two-state fit. Conditions: sodium 0.088 M. An outline of the steps: (§1)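 Cy3 signals were normalised both to pre-quench Cy3 and to control constructs. They came from library hairpins carrying annealed Cy3 and quencher oligos on a sequenced MiSeq flow cell, imaged in 50 mM Na-HEPES pH 8.0, 25 mM NaCl, in 2.5 °C steps up to 60 °C. Bootstrapped two-state fits gave melting temperature and folding enthalpy, and four replicates were combined by inverse variance. Fitted temperatures were then raised by 9.35 °C to match UV melts.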

Data set [2] in a line: melting temperature; fluorescence melt of hairpins on a sequencing array, two-state fit, raised by 9.35 °C to match UV melts. The following applies: sodium 0.088 M. A digest of the protocol:
as §1

Consider GGGTATCGAAAGATGCCC (((.(((....))).))), for which the folding enthalpy in data set [1] was -58.7 kcal/mol. The Tm in data set [2] was found to be 58.2 °C.
As to GGGTATGAAAATACCC ((((((....)))))), in data set [1], the folding enthalpy was -35.4 kcal/mol. The Tm in data set [2] came out at 57.6 °C.
On the same counts, the results for GGGTATGGAAACATACCC (((((((....))))))) are -44 kcal/mol and 62.6 °C.
Regarding GGGTATGGAAACATATCC ((.((((....)))).)), the folding enthalpy in data set [1] was -39.3 kcal/mol. Also, the Tm in data set [2] was 44.2 °C.
In the case of GGGTATGGAAACGTATCC ((.((.(....).)).)), the folding enthalpy in data set [1] is -19.8 kcal/mol. For the same sequence, the Tm in data set [2] was 30.5 °C.
The corresponding values for GGGTCACGAAAGTGCCC (((.(((....)))))) are -39.9 kcal/mol and 58.5 °C.
Take GGGTCAGAAATGACCC ((((((....)))))): the folding enthalpy in data set [1] is -34.5 kcal/mol. For the same sequence, in data set [2], the Tm amounted to 65.1 °C.
On the same counts, the results for GGGTCAGGAAACCGACCC (((((.(....).))))) are -37.3 kcal/mol and 52.7 °C.
For GGGTCCGAAAGGAAACCC ((((((....)))..))), the folding enthalpy in data set [1] is -22.8 kcal/mol. The Tm in data set [2] came to 50.2 °C.
GGGTCCGAAAGGAAGCCC ((((((....)))..))): the folding enthalpy in data set [1] was -18.8 kcal/mol. Besides, the Tm in data set [2] was found to be 46.9 °C.
Take GGGTCCGAAAGGACGCCC ((((((....)))..))): the folding enthalpy in data set [1] was -10.3 kcal/mol. In data set [2], the Tm was 48.9 °C.
For GGGTCCGAAAGGATCCCC ((((((....)))..))), in data set [1], the folding enthalpy was -14.6 kcal/mol. In data set [2], the Tm is 60.5 °C.
On the same counts, the results for GGGTCCGGAAACGAACCC ((((.((....)).)))) are -31.9 kcal/mol and 49 °C.
The corresponding values for GGGTCGACGAAAGTCCCC (((..(((....)))))) are -17.7 kcal/mol and 38.7 °C.
The corresponding values for GGGTCGGGAAACCGATCC ((.((((....)))).)) are -47.4 kcal/mol and 57.4 °C.
GGGTCTCGAAAGAGCCC (((.(((....)))))): in data set [1], the folding enthalpy was -32 kcal/mol. Further, the Tm in data set [2] is 58.2 °C.
On the same counts, the results for GGGTCTCGAAAGAGGCCC (((.(((....))).))) are -29.1 kcal/mol and 67.7 °C.
On the same counts, the results for GGGTCTGGAAACAGATCC ((.((((....)))).)) are -43.7 kcal/mol and 51.9 °C.
On the same counts, the results for GGGTGACGAAAGTCCCCC (((.(((....))).))) are -28.2 kcal/mol and 57.9 °C.
For GGGTGAGGAAACTTACCC ((((.((....)).)))), in data set [1], the folding enthalpy is -35.7 kcal/mol. Moreover, the Tm in data set [2] was determined as 47.7 °C.
As for GGGTGCGAAAGCAACCC ((((((....))).))), in data set [1], the folding enthalpy was -18.9 kcal/mol. Moreover, the Tm in data set [2] was found to be 68.5 °C.
The corresponding values for GGGTGCGAAAGCATCCCC ((((((....)))..))) are -13.4 kcal/mol and 64.3 °C.
As for GGGTGGCGAAAGCCCCCC (((.(((....))).))), in data set [1], the folding enthalpy is -17.4 kcal/mol. Also, the Tm in data set [2] is 65 °C.
The corresponding values for GGGTGGGGAAACCCGCCC (((.(((....))).))) are -33.6 kcal/mol and 67.3 °C.
Regarding GGGTGTGAAAACACCC ((((((....)))))), in data set [1], the folding enthalpy was -34.4 kcal/mol. Further, the Tm in data set [2] was determined as 69 °C.
In the case of GGGTGTGGAAACATGCCC (((..((....))..))), in data set [1], the folding enthalpy was -28.4 kcal/mol. In data set [2], the Tm came out at 47.7 °C.
The corresponding values for GGGTTACGAAAGTACCCC (((.(((....))).))) are -22.9 kcal/mol and 52.1 °C.
On the same counts, the results for GGGTTAGGAAACTAACTC (.(((((....))))).) are -25.8 kcal/mol and 42.3 °C.
GGGTTATCGAAAGATCCC (((..(((....)))))): the folding enthalpy in data set [1] is -24.3 kcal/mol. Also, the Tm in data set [2] worked out at 34.9 °C.
With GGGTTCCGAAAGGACCC (((.(((....)))))), the folding enthalpy in data set [1] is -31.6 kcal/mol. Besides, the Tm in data set [2] came to 58.1 °C.
On the same counts, the results for GGGTTCGAAAGAAAACCC ((((((....)))..))) are -23.8 kcal/mol and 42.2 °C.
In the case of GGGTTCGAAAGAAATCCC ((((((....)))..))), in data set [1], the folding enthalpy is -21.3 kcal/mol. Besides, in data set [2], the Tm is 33.6 °C.
As to GGGTTCGAAAGAAGCCC ((((((....))).))), in data set [1], the folding enthalpy was -24.1 kcal/mol. In addition, in data set [2], the Tm was 55.7 °C.
On the same counts, the results for GGGTTCGCGAAAGCGCCC (((..(((....)))))) are -15.3 kcal/mol and 43.6 °C.
Turning to GGGTTCGGAAACGAATCC ((.((((....)))).)), the folding enthalpy in data set [1] is -44 kcal/mol. Besides, in data set [2], the Tm came out at 53.7 °C.
In the case of GGGTTCGGAAACGAGCTC (.(.(((....))).).), in data set [1], the folding enthalpy is -24 kcal/mol. For the same sequence, in data set [2], the Tm was 37.8 °C.
The corresponding values for GGGTTGGGAAACCAATCC ((.((((....)))).)) are -32.8 kcal/mol and 50.8 °C.
The corresponding values for GGGTTGGGAAACCAGCTC (.(.(((....))).).) are -18.6 kcal/mol and 36.1 °C.
On the same counts, the results for GGTAAATCGAAAGATACC (((..(((....)))))) are -15.1 kcal/mol and 30.4 °C.
With GGTAACCGAAAGGTAACC (((.(((....))).))), the folding enthalpy in data set [1] was -20.8 kcal/mol. For the same sequence, in data set [2], the Tm stood at 50.8 °C.
The corresponding values for GGTAACCGAAAGGTGACC (((.(((....))).))) are -36.3 kcal/mol and 55.4 °C.
With GGTAACGAAAGTTACACC ((((((....)))..))), the folding enthalpy in data set [1] is -13.9 kcal/mol. The Tm in data set [2] was determined as 43.5 °C.
On to GGTAACGAAAGTTATACC ((((((....)))..))), for which the folding enthalpy in data set [1] is -22.1 kcal/mol. Further, in data set [2], the Tm came out at 32.6 °C.
Regarding GGTAACGAAAGTTCCACC ((((((....)))..))), the folding enthalpy in data set [1] is -12.3 kcal/mol. The Tm in data set [2] turned out to be 33.3 °C.
Turning to GGTAACGAAAGTTCTACC ((((((....)))..))), in data set [1], the folding enthalpy was -13.9 kcal/mol. Also, in data set [2], the Tm was determined as 28.2 °C.
On the same counts, the results for GGTAACGAAAGTTTACC ((((((....))).))) are -22.4 kcal/mol and 43.3 °C.
The corresponding values for GGTAACGAAAGTTTGACC ((((((....)))..))) are -19.4 kcal/mol and 28.9 °C.
The corresponding values for GGTAACGGAAACGTCACC (((.(((....))).))) are -32 kcal/mol and 42.8 °C.
For the sequence GGTAACTCGAAAGAGACC (((..(((....)))))), in data set [1], the folding enthalpy is -14.5 kcal/mol. Further, the Tm in data set [2] worked out at 31.3 °C.
The corresponding values for GGTAAGCGAAAGCTGACC (((.(((....))).))) are -26.2 kcal/mol and 58.4 °C.
The corresponding values for GGTAAGGGAAACTTTACC (((((.(....).))))) are -21.3 kcal/mol and 36.4 °C.
Consider GGTAATCGAAAGATACC (((.(((....)))))), for which the folding enthalpy in data set [1] was -27.2 kcal/mol. The Tm in data set [2] stood at 40.5 °C.
The corresponding values for GGTAATGGAAACATTACC (((((((....))))))) are -42.8 kcal/mol and 55.9 °C.
Consider GGTACACGAAAGTGAACC (((.(((....))).))), for which the folding enthalpy in data set [1] is -36.8 kcal/mol. Moreover, the Tm in data set [2] came to 53.9 °C.
Consider GGTACACGAAAGTGGACC (((.(((....))).))), for which the folding enthalpy in data set [1] was -38.2 kcal/mol. Further, the Tm in data set [2] amounted to 67.2 °C.
On the same counts, the results for GGTACCACGAAAGTGACC (((..(((....)))))) are -13.4 kcal/mol and 30.1 °C.
On the same counts, the results for GGTACCCGAAAGGGAACC (((.(((....))).))) are -26.8 kcal/mol and 59.7 °C.
On to GGTACCGGAAACGATACC ((((.((....)).)))), for which the folding enthalpy in data set [1] was -31.9 kcal/mol. For the same sequence, the Tm in data set [2] turned out to be 42.7 °C.
Consider GGTACCGGAAACGGTGTC (..((((....))))..), for which the folding enthalpy in data set [1] was -13.4 kcal/mol. Also, the Tm in data set [2] came to 36.7 °C.
On the same counts, the results for GGTACGGGAAACTGTGCC ((.((.(....).)).)) are -31.2 kcal/mol and 43.1 °C.
On the same counts, the results for GGTACTGGAAACAGCACC (((.(((....))).))) are -29.3 kcal/mol and 43.9 °C.
GGTACTGGAAACGGTACC (((((.(....).))))): the folding enthalpy in data set [1] was -40.9 kcal/mol. The Tm in data set [2] was determined as 50.4 °C.
The corresponding values for GGTAGAGGAAACTCTACC (((((((....))))))) are -46.8 kcal/mol and 57.8 °C.
The corresponding values for GGTAGAGGAAACTCTGCC ((.((((....)))).)) are -34.2 kcal/mol and 49.2 °C.
As to GGTAGCCCGAAAGGGACC (((..(((....)))))), in data set [1], the folding enthalpy is -12.6 kcal/mol. In addition, in data set [2], the Tm amounted to 33.6 °C.
GGTAGCGAAAGCTGCACC ((((((....)))..))): the folding enthalpy in data set [1] was -13.2 kcal/mol. The Tm in data set [2] turned out to be 39 °C.
The corresponding values for GGTAGCGAAAGCTGGACC ((((((....)))..))) are -12.6 kcal/mol and 37.4 °C.
The corresponding values for GGTAGCGAAAGCTTAACC ((((((....)))..))) are -16.7 kcal/mol and 38.1 °C.
Regarding GGTAGCGCGAAAGCGACC (((..(((....)))))), the folding enthalpy in data set [1] is -13.3 kcal/mol. Further, the Tm in data set [2] amounted to 40 °C.
Take GGTAGCGGAAACGCTGCC ((.((((....)))).)): the folding enthalpy in data set [1] was -37.9 kcal/mol. In addition, the Tm in data set [2] turned out to be 62.5 °C.
As for GGTAGCGGAAACGCTGTC (..((((....))))..), in data set [1], the folding enthalpy was -13.4 kcal/mol. Also, the Tm in data set [2] came out at 34.8 °C.
On to GGTAGGACGAAAGTCACC (((..(((....)))))), for which, in data set [1], the folding enthalpy is -15.5 kcal/mol. The Tm in data set [2] stood at 35.8 °C.
The corresponding values for GGTAGGGCGAAAGCCACC (((..(((....)))))) are -14 kcal/mol and 41.9 °C.
